The values that follow come from ChEMBL document CHEMBL1208724, “A new group of oxime carbamates as reversible inhibitors of fatty acid amide hydrolase” (Bioorg Med Chem Lett, 2010).

pIC50: −log10 of the molar value. Active and inactive are the calls of the source. The rule behind the calls is not given here.

In assay [1] the target is T1, Fatty-acid amide hydrolase 1 (Mus musculus, UniProt O08914).
T1 sequence (O08914 whole entry): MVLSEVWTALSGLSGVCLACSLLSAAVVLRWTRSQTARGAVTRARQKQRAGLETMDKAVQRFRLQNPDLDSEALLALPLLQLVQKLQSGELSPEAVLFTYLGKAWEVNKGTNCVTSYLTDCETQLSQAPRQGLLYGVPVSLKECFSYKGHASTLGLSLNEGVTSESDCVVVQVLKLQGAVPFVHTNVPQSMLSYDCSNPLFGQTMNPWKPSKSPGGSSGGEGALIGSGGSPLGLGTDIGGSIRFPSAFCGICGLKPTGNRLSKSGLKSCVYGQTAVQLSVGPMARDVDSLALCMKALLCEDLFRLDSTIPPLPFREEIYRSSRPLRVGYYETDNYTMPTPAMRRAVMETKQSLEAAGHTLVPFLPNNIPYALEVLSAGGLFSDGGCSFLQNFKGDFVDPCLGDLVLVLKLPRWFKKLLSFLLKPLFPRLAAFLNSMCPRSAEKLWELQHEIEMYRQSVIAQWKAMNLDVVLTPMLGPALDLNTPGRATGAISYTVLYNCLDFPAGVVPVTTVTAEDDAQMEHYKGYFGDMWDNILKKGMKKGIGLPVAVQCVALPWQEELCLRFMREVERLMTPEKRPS
In words: Inhibition of mouse brain FAAH assessed as conversion of [3H-ethanolamine]AEA to [3H]ethanolamine by scintillation counting.

In assay [2] the target is Adrenergic receptor alpha-1 (Rattus norvegicus, UniProt P15823+P23944+P43140). In words: Displacement of [3H]prazosine from alpha1 receptor in rat cerebral cortex. It counts as tissue-based. On the technique in general: Loss of bound radioactivity is the signal in a displacement assay; it reports binding, not function.
The target in assay [3] is Beta-2 adrenergic receptor (Homo sapiens, UniProt P07550). In words: Displacement of [3H](-)CGP 12177 from human recombinant beta2 receptor expressed in CHO cells. The class given is cell-based.
Assay [4] concerns the target Muscarinic acetylcholine receptor M2 (Homo sapiens, UniProt P08172). In words: Displacement of [3H]AF-DX 384 from human recombinant muscarinic M2 receptor expressed in CHO cells. It counts as cell-based.
Assay [5] is described as follows: Displacement of [3H]GABA from GABA receptor in rat cerebral cortex. It counts as tissue-based.
Assay [6] concerns the target Neuropeptide Y receptor type 1 (Homo sapiens, UniProt P25929). In words: Displacement of [125I]peptide YY from human recombinant Y1 receptor expressed in […] cell.
The target in a further assay is Galanin receptor type 2 (Homo sapiens, UniProt O43603). In words: Displacement of [125I]Galanin from human recombinant GAL2 receptor expressed in CHO cells. It counts as cell-based.
Assay [7] addresses Melatonin receptor type 1A (Homo sapiens, UniProt P48039). In words: Displacement of [125I]2-iodomelatonin from human recombinant MT1 receptor expressed in CHO cells. It counts as cell-based.
Assay [8] has as its target Neurotensin receptor type 1 (Homo sapiens, UniProt P30989). In words: Displacement of [125I]Tyr3-neurotensin from human recombinant NT1 receptor expressed in H recombinant CHO cells. It counts as cell-based.
Assay [9] has as its target Beta-1 adrenergic receptor (Homo sapiens, UniProt P08588). In words: Displacement of [3H](-)CGP 12177 from human recombinant beta-1 receptor expressed in HEK293 cells. The class given is cell-based.
The target in assay [10] is Fatty-acid amide hydrolase 1 (Mus musculus) (UniProt O08914). In words: Inhibition of mouse brain FAAH assessed as residual activity. The essentials:
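FAAH was pre-incubated 20 min with an excess of inhibitor, then dialyzed 18 h at 4 °C against 20 mM Tris–HCl (pH 7.0). Residual activity was assayed before and after dialysis and compared with untreated controls. In a separate run, enzyme was pre-incubated with inhibitor at room temperature for 0–60 min before substrate turnover was measured. Values are means ± S.D. of three independent experiments.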

Assay [11] in a line: Displacement of [3H]DADLE from human recombinant delta 2 opioid receptor expressed in CHO cells. The class given is cell-based.
The target of another assay is Thromboxane A2 receptor (Homo sapiens, UniProt P21731). In words: Displacement of [3H]SQ 29548 from human recombinant TXA2 receptor expressed in HEK293 cells. It counts as cell-based.
Assay [12] concerns the target 5-hydroxytryptamine receptor 5A (Homo sapiens, UniProt P47898). In words: Displacement of [3H]LSD from human recombinant 5HT5A receptor expressed in CHO cells. It counts as cell-based.
In assay [13] the target is C-X-C chemokine receptor type 2 (Homo sapiens, UniProt P25025). In words: Displacement of [125I]IL-8 from human recombinant CXCR2 receptor expressed in HEK293 cells. The class given is cell-based.
Chain of C-X-C chemokine receptor type 2 (P25025 whole entry): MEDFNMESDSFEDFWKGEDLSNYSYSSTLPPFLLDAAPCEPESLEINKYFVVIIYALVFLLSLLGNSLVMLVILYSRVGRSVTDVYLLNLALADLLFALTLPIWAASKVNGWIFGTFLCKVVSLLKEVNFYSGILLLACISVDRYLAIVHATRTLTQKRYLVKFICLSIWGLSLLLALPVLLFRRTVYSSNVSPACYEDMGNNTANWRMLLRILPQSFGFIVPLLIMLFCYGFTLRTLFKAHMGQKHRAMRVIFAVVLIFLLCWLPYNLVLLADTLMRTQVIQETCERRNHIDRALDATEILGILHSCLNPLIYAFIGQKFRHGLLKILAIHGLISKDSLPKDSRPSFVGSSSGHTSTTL

Chain of Thromboxane A2 receptor (P21731 whole entry): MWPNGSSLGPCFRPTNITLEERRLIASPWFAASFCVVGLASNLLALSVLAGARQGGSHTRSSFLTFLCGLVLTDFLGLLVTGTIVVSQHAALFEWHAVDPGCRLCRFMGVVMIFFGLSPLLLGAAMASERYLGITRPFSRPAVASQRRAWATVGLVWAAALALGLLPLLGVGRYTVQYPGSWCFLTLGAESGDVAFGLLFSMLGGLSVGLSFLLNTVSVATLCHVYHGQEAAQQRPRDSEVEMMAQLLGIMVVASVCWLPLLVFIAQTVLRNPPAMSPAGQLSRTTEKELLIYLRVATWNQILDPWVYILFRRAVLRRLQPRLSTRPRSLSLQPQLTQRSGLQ
Chain of Neuropeptide Y receptor type 1 (P25929 whole entry): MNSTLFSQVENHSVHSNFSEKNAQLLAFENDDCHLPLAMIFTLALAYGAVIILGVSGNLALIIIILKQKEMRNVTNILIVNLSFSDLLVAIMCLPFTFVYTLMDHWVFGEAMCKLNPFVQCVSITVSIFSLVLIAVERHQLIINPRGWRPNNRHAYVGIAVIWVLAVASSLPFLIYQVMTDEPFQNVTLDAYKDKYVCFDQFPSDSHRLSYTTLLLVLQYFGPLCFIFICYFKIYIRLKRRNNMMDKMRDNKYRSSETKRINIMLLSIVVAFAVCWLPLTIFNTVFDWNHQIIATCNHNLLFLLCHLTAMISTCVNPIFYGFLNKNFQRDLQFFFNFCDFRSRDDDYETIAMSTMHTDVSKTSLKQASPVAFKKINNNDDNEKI
Chain of Beta-2 adrenergic receptor (P07550 whole entry): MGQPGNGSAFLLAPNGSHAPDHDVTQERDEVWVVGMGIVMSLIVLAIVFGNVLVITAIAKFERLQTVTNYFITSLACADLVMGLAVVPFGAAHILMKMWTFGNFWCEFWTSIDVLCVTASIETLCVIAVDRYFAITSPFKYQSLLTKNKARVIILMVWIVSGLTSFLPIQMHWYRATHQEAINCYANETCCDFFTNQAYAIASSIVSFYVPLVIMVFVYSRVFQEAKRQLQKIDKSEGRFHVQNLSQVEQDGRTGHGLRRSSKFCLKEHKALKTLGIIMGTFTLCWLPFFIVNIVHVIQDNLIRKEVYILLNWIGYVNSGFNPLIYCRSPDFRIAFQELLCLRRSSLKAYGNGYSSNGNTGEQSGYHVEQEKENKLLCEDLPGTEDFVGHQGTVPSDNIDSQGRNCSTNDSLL
Chain of Galanin receptor type 2 (O43603 whole entry): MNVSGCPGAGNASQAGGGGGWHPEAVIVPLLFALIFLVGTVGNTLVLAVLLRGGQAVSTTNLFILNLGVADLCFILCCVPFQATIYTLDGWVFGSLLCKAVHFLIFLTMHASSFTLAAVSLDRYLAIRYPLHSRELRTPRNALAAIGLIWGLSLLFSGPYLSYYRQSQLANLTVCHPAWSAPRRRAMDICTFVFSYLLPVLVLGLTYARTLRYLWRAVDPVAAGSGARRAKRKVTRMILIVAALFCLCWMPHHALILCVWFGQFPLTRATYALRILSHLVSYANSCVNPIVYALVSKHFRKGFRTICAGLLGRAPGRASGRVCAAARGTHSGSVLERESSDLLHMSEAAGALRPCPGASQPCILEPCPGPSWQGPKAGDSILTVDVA
Chain of Muscarinic acetylcholine receptor M2 (P08172 whole entry): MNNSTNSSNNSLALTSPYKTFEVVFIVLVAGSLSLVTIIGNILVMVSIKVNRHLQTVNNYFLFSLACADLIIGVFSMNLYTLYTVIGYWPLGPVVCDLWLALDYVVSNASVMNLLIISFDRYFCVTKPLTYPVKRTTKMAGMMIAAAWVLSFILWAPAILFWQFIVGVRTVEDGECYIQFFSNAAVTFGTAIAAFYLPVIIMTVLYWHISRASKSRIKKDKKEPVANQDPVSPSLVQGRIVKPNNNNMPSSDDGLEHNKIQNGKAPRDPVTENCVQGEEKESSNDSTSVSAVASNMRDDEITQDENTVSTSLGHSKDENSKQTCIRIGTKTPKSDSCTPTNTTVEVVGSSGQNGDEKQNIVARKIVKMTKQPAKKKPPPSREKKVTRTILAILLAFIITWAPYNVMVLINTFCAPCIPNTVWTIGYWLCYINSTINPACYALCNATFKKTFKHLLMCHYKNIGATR
Chain of Melatonin receptor type 1A (P48039 whole entry): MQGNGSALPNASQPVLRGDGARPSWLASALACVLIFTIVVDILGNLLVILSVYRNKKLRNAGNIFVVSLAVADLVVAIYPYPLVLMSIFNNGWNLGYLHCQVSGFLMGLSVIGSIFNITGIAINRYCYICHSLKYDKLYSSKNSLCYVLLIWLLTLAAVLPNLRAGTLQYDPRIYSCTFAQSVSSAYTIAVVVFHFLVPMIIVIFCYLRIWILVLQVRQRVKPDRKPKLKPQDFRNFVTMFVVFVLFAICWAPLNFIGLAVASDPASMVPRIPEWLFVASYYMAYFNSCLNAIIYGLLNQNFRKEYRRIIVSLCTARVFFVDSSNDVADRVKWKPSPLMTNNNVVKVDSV
Chain of Beta-1 adrenergic receptor (P08588 whole entry): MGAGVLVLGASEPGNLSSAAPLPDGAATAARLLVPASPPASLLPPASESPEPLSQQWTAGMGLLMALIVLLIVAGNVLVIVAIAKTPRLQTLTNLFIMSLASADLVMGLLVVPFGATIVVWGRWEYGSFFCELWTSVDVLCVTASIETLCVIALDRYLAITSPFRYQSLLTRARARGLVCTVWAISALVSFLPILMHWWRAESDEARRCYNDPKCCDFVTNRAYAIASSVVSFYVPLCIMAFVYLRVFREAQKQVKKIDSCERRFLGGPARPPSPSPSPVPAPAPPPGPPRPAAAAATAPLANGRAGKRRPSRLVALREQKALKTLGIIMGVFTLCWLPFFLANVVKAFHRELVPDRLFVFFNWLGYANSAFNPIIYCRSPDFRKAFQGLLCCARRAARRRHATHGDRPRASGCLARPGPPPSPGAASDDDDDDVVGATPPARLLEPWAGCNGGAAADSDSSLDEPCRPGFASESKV
Chain of 5-hydroxytryptamine receptor 5A (P47898 whole entry): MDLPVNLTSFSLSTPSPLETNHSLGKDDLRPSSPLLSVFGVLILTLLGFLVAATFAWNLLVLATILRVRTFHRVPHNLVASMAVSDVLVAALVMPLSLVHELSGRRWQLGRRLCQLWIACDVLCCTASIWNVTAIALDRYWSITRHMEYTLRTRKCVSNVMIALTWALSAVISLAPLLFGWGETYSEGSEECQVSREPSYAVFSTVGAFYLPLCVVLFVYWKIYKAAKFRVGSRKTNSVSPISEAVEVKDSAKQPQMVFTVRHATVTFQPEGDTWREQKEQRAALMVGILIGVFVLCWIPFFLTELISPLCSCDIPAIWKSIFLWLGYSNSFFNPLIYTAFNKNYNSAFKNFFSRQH
Chain of Neurotensin receptor type 1 (P30989 whole entry): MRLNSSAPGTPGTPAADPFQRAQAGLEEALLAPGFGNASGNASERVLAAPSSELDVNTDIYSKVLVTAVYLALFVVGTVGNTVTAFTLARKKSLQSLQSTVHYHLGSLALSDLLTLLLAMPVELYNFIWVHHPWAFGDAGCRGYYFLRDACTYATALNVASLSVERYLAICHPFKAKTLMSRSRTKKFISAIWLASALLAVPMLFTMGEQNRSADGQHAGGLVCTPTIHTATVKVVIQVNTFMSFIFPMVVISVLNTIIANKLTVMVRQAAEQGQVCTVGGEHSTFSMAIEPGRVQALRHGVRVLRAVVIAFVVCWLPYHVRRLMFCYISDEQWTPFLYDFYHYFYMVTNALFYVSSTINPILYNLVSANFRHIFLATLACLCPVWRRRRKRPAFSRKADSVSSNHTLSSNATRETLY

The term pIC50 denotes the negative decadic logarithm of the IC50, by convention in mol/L. In general, IC50 refers to the concentration at which inhibition is half-maximal. For the molecule `C/C(=N\OC(=O)Nc1ccccc1)c1cccc(-c2cccs2)c1`, the pIC50 in assay [1] was 8.10; in [3] it was below 5.00; in assay [4], below 5.00; in assay [5], below 5.00; in assay [6], below 5.00; on Galanin receptor type 2, below 5.00. The pIC50 in assay [7] was below 5.00; in [8], below 5.00; in [9], below 5.00; in [11], 6.00; on Thromboxane A2 receptor, below 5.00; in assay [12] it was 6.00. Besides, the pIC50 in assay [13] is below 5.00. This molecule came in with a half-maximal inhibitory concentration (IC50) in assay [2] above 10 µM. Also, in [10], the inhibition result was “Active”.
